# Assay outcomes deposited in PubChem BioAssay by Broad Institute.
# The full list was thinned out, with hits kept by preference.
# PDI inh: blocks human protein disulfide isomerase activity | PDI insulin aggregation turbidity, A650, 90 min | inhibition, % at 10 µM | 350,000 compounds, 0.052% hits | AID 588391;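 active = mean inhibition across replicates of 30% or more, whatever share of single replicates reach that level; inconclusive = mean inhibition below 30% while every single replicate reaches 30%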
# ERp5 block: inhibitors of human ERp5 | Q15084 | ERp5 insulin aggregation, absorbance 650 nm, 90 min | inhibition, % at 9.99 µM | 350,000 compounds, 0.05% hits | AID 651711;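 active = mean replicate inhibition above about 25%, with every replicate also reaching it, limit read from the data, passing the limit was not always enough; inconclusive = only one of those two criteria met; inactive = neither criterion met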
# S100A4 MyoIIA: S100A4-myosin IIA interaction inhibition; S100A4/TAMRA-MyoIIA peptide fluorescence polarization; inhibition, % at 10.7 µM; 360,000 compounds, 0.14% hits;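 active = mean inhibition of at least 70% across replicates, with every replicate also reaching that level; inconclusive = mean inhibition reaches 70% but some replicates fall short; inactive = mean inhibition below 70%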
# Target sequence (P26447 whole entry, looked up): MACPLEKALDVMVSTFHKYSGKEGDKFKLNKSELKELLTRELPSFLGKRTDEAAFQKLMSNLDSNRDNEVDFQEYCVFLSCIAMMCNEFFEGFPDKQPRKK
#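 System – human S100A4 monomer protein, biochemical binding assay · Buffer or medium – Calcium-containing HEPES buffer, pH 7.2 · Timing – 5 min between mix addition and reading · Also added – TAMRA-labelled myosin IIA heavy-chain peptide probe, 5 nM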
# FGF22 binding: shifts melting point of recombinant human FGF22. Q9HCT0. recombinant FGF22 thermal shift, SYPRO orange fluorescence; percent of sucrose octasulfate shift, DMSO zero. activity (Tm shift, normalised), % at 9.99 µM. 340,000 compounds, 1.5% hits. AID 651658;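 active = mean Tm shift, scaled 0 neutral to 100 positive control, at about 1.3% or above, every replicate too, limit read from the data; inconclusive = no clear call, values can overlap the other calls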
# Target sequence (Q9HCT0 whole entry, looked up): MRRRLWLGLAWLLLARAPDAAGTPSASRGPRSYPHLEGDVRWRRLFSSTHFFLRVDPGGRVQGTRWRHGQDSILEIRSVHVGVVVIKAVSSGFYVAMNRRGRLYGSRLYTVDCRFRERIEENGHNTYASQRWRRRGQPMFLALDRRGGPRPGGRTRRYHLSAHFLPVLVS
# ERAP1 inh: blocks human ERAP1 aminopeptidase activity | Q9NZ08 | recombinant ERAP1, Leu-AMC fluorescence, 60 min | inhibition, % at 10.7 µM | 340,000 compounds, 0.15% hits;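 active = mean replicate inhibition of at least 30%, or all replicates individually reaching that 30% level; inactive = mean below 30% and not every replicate reaching it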
# Hits are given with their value; - = inactive; ? = inconclusive; . = no result given.
SMILES,PDI inh,ERp5 block,S100A4 MyoIIA,FGF22 binding,ERAP1 inh
Cc1cccc(OCC(=O)NNC(=O)CSc2ncc(C#N)c(N)n2)c1,-,.,.,.,.
NC(=O)c1nsc(C(=O)N(Cc2ccco2)C(C(=O)NCc2ccccc2)c2ccc(O)cc2)c1N (configuration not stated),-,-,-,-,-
Cc1cc(NC(=O)CSc2nnc(-c3c[nH]c4ccccc34)n2C)no1,.,-,-,-,-
Cc1c(-n2cc(C(=O)c3ccccc3O)cc(C#N)c2=O)c(=O)n(-c2ccccc2)n1C,89,.,.,.,.
Cc1cc(C=O)c(C)n1-c1ccc(Cl)c(C(=O)O)c1,-,-,-,-,31.7
CCc1cc2c(SCC#N)ncnc2s1,-,-,-,43.0,-
O=C(C[C@H]1CC[C@@H]2[C@H](COC[C@@H](O)CN2C(=O)Cc2ccccc2)O1)NC1CCCC1,.,-,90,.,-
COc1ccccc1-c1ccc2c(c1)O[C@@H](CN(C)C(C)=O)[C@@H](C)CN([C@@H](C)CO)S2(=O)=O,.,-,-,-,-
Cc1ccc(S(N)(=O)=O)cc1NC(=O)/C=C/c1ccc2c(c1)OCO2,-,-,-,43.5,-
CC1CCCCN1C(=O)COC(=O)Cc1c[nH]c2ccccc12 (configuration not stated),-,-,-,43,-
C/C(=N\NC(=O)c1cccc(S(=O)(=O)N2CCOCC2)c1)c1ccc(O)cc1,-,-,-,-,-
CCCCC(=O)OC1CCC2C3CCc4cc(O)ccc4C3CCC12C (configuration not stated),71,-,-,-,-
COc1cc(CN2CCN(c3cccc(C)c3C)CC2)cc([N+](=O)[O-])c1O,-,-,-,43.4,-
O=C(c1ccc([N+](=O)[O-])cc1)N1CCSC1c1ccc(Cl)cc1 (configuration not stated),-,-,-,43,-
CC=Cc1ccc2n(c1=O)C[C@@H]1[C@@H](CO)[C@H](C(=O)N[C@H](C)c3ccccc3)[C@H]2N1Cc1ccncc1 (mixture of isomers),.,-,-,-,-
Cc1nn(-c2cccc(C(=O)O)c2)c(C)c1[N+](=O)[O-],-,-,-,44,-
COc1ccc(C/C(C)=N/NC(=O)c2ccc(C)cc2C)cc1,-,-,-,44,-
COc1cccc(/C=C/C(=O)OCC(=O)Nc2ccc(N3CCOCC3)cc2)c1OC,-,-,-,44,-
C[C@@H]1CN([C@@H](C)CO)C(=O)c2cccc(NC(=O)Nc3cccc4ccccc34)c2O[C@H]1CN(C)C(=O)Nc1ccccc1,.,-,105,-,-
C=CCNc1nc2c(c(=O)n(C)c(=O)n2C)n1Cc1ccc(F)cc1,-,-,-,-,.
COc1ccccc1N(C)S(=O)(=O)c1ccc(C(=O)N(C)Cc2cccc(OC)c2OC)cc1,-,-,-,-,-
COc1cc(OC)cc(C(=O)NCC(=O)OCC(=O)c2ccc3c(c2)-c2ccccc2C3)c1,-,-,-,44.8,-
CCN(CC)c1ccc(CNc2nc3ccccc3n2C)cc1,-,-,-,42.9,-
O=C1O[C@@H](c2ccccc2)[C@@H](c2ccccc2)N2[C@@H](c3ccccc3OCCO)[C@]3(C(=O)Nc4ccc(C#CCCO)cc43)[C@@H](C(=O)O)[C@H]12,.,-,-,16.0,-
CO[C@@H]1CN(C)C(=O)c2cc(NC(C)=O)ccc2OC[C@H](C)N(Cc2cncnc2)C[C@H]1C,.,-,76,.,-
SMILES,PDI inh,ERp5 block,S100A4 MyoIIA,FGF22 binding,ERAP1 inh
COc1ccc(-c2nc(C)c(C(C)=O)n2O)cc1OC,-,.,-,.,.
COC(=O)[C@@]12C[C@@H](CC(=O)NCc3cccc(C(F)(F)F)c3)C(=O)N(Cc3cccc4ccccc34)C1=CCC(C)(C)C2,.,-,-,23,-
O=C(O)Cn1cnc2sc3c(c2c1=O)CCCC3,-,-,-,-,-
CCOc1ccc(-c2nnc3ccc(SCC(=O)Nc4nc5ccc(C)cc5s4)nn23)cc1,-,-,-,-,-
CCn1cc(C(=O)NC2CCCCC2)c(=O)c2cc(S(=O)(=O)N(C)C)ccc21,.,-,-,-,-
COc1ccc(/C=C(/NC(=O)c2ccccc2)C(=O)N2CCCC2)cc1OC,-,-,-,-,-
COc1ccccc1C/C(N)=N/OC(=O)COc1cc(C)cc(C)c1C,-,-,-,43.4,-
COCCNC(=S)N1CCC(c2nc(-c3ccc(F)cc3)no2)CC1,-,-,-,-,-
CCC[n+]1c(C)sc2c(OC)ccc(OC)c21,-,-,-,43.0,51.6
Cc1noc(C)c1S(=O)(=O)Nc1ccc2c(c1)C(=O)N([C@H](C)CO)C[C@@H](C)[C@@H](CN(C)C(=O)Nc1cccc3ccccc13)OCCCC[C@@H](C)O2,.,-,-,-,-
CC12CN3CC(C)(CN(C1)C3c1ccc([N+](=O)[O-])o1)C2=O (configuration not stated),-,-,-,44,-
C[C@@H]1CN([C@H](C)CO)C(=O)Cc2cc(NS(=O)(=O)c3cn(C)cn3)ccc2O[C@H]1CN(C)C(=O)Nc1ccc2c(c1)OCO2,.,-,-,-,-
CCCCCCn1c(=O)n2n(c1=O)C[C@]1(OC(=O)Nc3cccs3)CN(S(=O)(=O)c3ccc(C)cc3)C[C@]1(O)C2,-,-,-,-,-
CC(=O)c1ccc(Nc2nc(N3CCOCC3)nc(N3CCOCC3)n2)cc1,-,-,-,-,-
COC(=O)c1ccc(NC(=O)CSc2nnc(C)n2CC2CCCO2)cc1 (configuration not stated),-,-,-,-,-
O=c1cc(CSc2ccc(Cl)cc2)nc(-c2ccncc2)[nH]1,-,-,-,43.3,-
CCOC(=O)Oc1c(OC)cc(C(=O)O[C@@H]2C[C@@H]3CN4CCc5c([nH]c6cc(OC)ccc56)[C@H]4C[C@@H]3[C@H](C(=O)OC)[C@H]2OC)cc1OC,34.5,?,-,-,-
Cc1ccccc1NCC(=O)N/N=C\c1ccc2c(c1)OCO2,-,-,-,44.0,-
O=C(/C=C/c1ccccc1Cl)Nc1ccccc1,-,-,-,1.5,-
O=C(CCCOc1ccccc1)Nc1ccc(S(=O)(=O)N2CCOCC2)cc1,-,.,.,.,.
COC(=O)C1=C(C)NC(=O)/C1=C\c1cc(C)n(-c2ccccc2)c1C,-,-,-,43.1,-
CC(C)(C)c1ccc(OCCC(=O)OCC(=O)NC2CC2)cc1,-,-,-,-,-
Cc1nn(C)cc1CN(C)C(=O)CC12CC3CC(CC(C3)C1)C2,-,.,.,.,.
COc1ccc(-c2ccc([C@H]3[C@@H](CO)N4CCCCN(C(=O)c5ccc6c(c5)OCO6)C[C@@H]34)cc2)cc1,.,-,-,-,-
CCN(CC)CCN1CCn2c3c(c4cc(C)ccc42)CCCC31 (configuration not stated),-,-,-,43.5,-
C[C@@H]1CCCCO[C@@H](CN(C)C(=O)Nc2cccc3ccccc23)[C@H](C)CN([C@H](C)CO)C(=O)c2cc(NS(=O)(=O)c3ccc(Cl)cc3)ccc2O1,.,-,-,2.1,-
O=C(NP(=O)(N1CCCC1)N1CCCC1)C1=C(N2CCOCC2)/C(=C/c2cccc([N+](=O)[O-])c2)CC1,-,-,-,44,-
